Reference: ChEMBL document CHEMBL4392827, “Tryptamine derivatives disarm colistin resistance in polymyxin-resistant gram-negative bacteria” (Bioorg Med Chem, 2019)

How the values were obtained:
[1] = test system: Acinetobacter baumannii; assay: Potentiation of colistin-induced antimicrobial activity against colistin-resistant Acinetobacter baumannii isolate 3942 assessed as fold reduction in colistin MIC at 15 uM after 18 hrs by broth microdilution assay; type: functional
Summary of the method: (§1)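 CLSI-adapted broth microdilution. Bacteria were grown 4–6 h in cation-adjusted Mueller-Hinton broth and subcultured to 5 ×10^5 CFU/mL. The subculture was dosed with adjuvant from DMSO stock at a constant final concentration, then colistin was added and serially diluted across wells. Plates were incubated stationary at 37°C for 18 h and the MIC recorded. Fold reduction is relative to the colistin MIC without adjuvant.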

[2] = test system: Klebsiella pneumoniae; assay: Potentiation of colistin-induced antimicrobial activity against colistin-resistant Klebsiella pneumoniae isolate C3 assessed as fold reduction in colistin MIC at 5 uM after 18 hrs by broth microdilution assay; type: functional; summary of the method: as §1
[3] = test system: Klebsiella pneumoniae; assay: Potentiation of colistin-induced antimicrobial activity against colistin-resistant Klebsiella pneumoniae isolate C3 assessed as fold reduction in colistin MIC at 50 uM after 18 hrs by broth microdilution assay; type: functional; summary of the method: as §1
[4] = test system: Acinetobacter baumannii; assay: Potentiation of colistin-induced antimicrobial activity against colistin-resistant Acinetobacter baumannii isolate 3942 assessed as fold reduction in colistin MIC at 5 uM after 18 hrs by broth microdilution assay; type: functional; summary of the method: as §1
[5] = test system: Klebsiella pneumoniae; assay: Potentiation of colistin-induced antimicrobial activity against colistin-resistant Klebsiella pneumoniae isolate C3 assessed as fold reduction in colistin MIC at 15 uM after 18 hrs by broth microdilution assay; type: functional; summary of the method: as §1
[6] = test system: Escherichia coli; assay: Toxicity in Escherichia coli ATCC 25922 after 18 hrs by broth microdilution assay; type: organism-based; conditions: in vitro
Summary of the method: (§2)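 Single-agent MIC per CLSI broth microdilution. Cells from a 4–6 h culture in cation-adjusted Mueller-Hinton broth adjusted to 5 ×10^5 CFU/mL. Compound (DMSO stock) added to 200 μM top concentration and twofold serially diluted six times, with an untreated control row. Plates sealed and incubated stationary at 37°C for 18 h before MIC read.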

[7] = test system: Acinetobacter baumannii; assay: Potentiation of colistin-induced antimicrobial activity against colistin-resistant Acinetobacter baumannii isolate 3941 assessed as fold reduction in colistin MIC at 60 uM after 18 hrs by broth microdilution assay; type: functional
Summary of the method: (§3)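 Checkerboard-style resensitization following adapted CLSI broth microdilution. Bacteria were grown 4–6 h in CAMHB and subcultured to 5×10^5 CFU/mL. Adjuvant was added from DMSO stock and held constant while colistin was serially diluted in the dosed subculture. Plates were incubated stationary at 37°C for 18 h, then MICs were read. Fold reduction was taken relative to the colistin MIC without adjuvant.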

[8] = test system: Acinetobacter baumannii; assay: Induction of membrane permeabilization in colistin-resistant Acinetobacter baumannii isolate 3942 at 60 uM measured after 1 hr by SYTO-9/propidium iodide staining based fluorescence assay relative to control; type: functional
Summary of the method: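 Cells were grown overnight in CAMHB at 37°C, diluted 1:10 and grown 4 h more to an OD600 of ~0.3. They were pelleted, washed with sterile water and resuspended at 1/10 volume in water containing compound. After 1 h at 37°C with shaking, cells were washed and stained with SYTO-9/propidium iodide (1:1, 3 μL/mL) for 15 min at RT. Emission was read at 530 and 645 nm (excitation 485 nm), and the green/red ratio was expressed as % of the untreated control.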

[9] = test system: Klebsiella pneumoniae; assay: Potentiation of colistin-induced antimicrobial activity against colistin-resistant Klebsiella pneumoniae isolate C3 assessed as fold reduction in colistin MIC at 20 uM after 18 hrs by broth microdilution assay; type: functional; summary of the method: as §1
[10] = test system: Acinetobacter baumannii; assay: Potentiation of colistin-induced antimicrobial activity against colistin-resistant Acinetobacter baumannii isolate 3942 assessed as fold reduction in colistin MIC at 30 uM after 18 hrs by broth microdilution assay; type: functional; summary of the method: as §1
[11] = test system: Acinetobacter baumannii; assay: Toxicity in Acinetobacter baumannii 4106 after 18 hrs by broth microdilution assay; type: organism-based; conditions: in vitro; summary of the method: as §2
[12] = test system: Acinetobacter baumannii; assay: Potentiation of colistin-induced antimicrobial activity against colistin-resistant Acinetobacter baumannii isolate 3942 after 18 hrs by broth microdilution assay; type: functional, organism-based
Summary of the method: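 Colistin MIC was determined by adapted CLSI broth microdilution in CAMHB (5×10^5 CFU/mL inoculum), with adjuvant held at fixed levels of 5, 10, 15, 20, 30, 40, 50 or 60 μM. Adjuvant was dosed from DMSO stock while colistin was serially diluted. Plates were incubated stationary at 37°C for 18 h. Fold reduction was taken versus colistin alone.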

[13] = test system: Acinetobacter baumannii; assay: Potentiation of colistin-induced antimicrobial activity against colistin-sensitive Acinetobacter baumannii 5075 assessed as fold reduction in colistin MIC at 60 uM after 18 hrs by broth microdilution assay; type: functional
Summary of the method: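 Bacteria grown 4–6 h in cation-adjusted Mueller-Hinton broth and diluted to 5 ×10^5 CFU/mL. Adjuvant from DMSO stock held at fixed 60 μM while colistin is twofold serially diluted in the same adjuvant-dosed broth. Plates sealed and kept stationary at 37°C for 18 h. Colistin MIC read and fold reduction taken relative to colistin alone.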

[14] = test system: Klebsiella pneumoniae; assay: Toxicity in Klebsiella pneumoniae B9 after 18 hrs by broth microdilution assay; type: organism-based; summary of the method: as §2
[15] = test system: Acinetobacter baumannii; assay: Potentiation of colistin-induced antimicrobial activity against colistin-resistant Acinetobacter baumannii isolate 3942 assessed as fold reduction in colistin MIC at 20 uM after 18 hrs by broth microdilution assay; type: functional; summary of the method: as §1
[16] = test system: Klebsiella pneumoniae; assay: Potentiation of colistin-induced antimicrobial activity against colistin-resistant Klebsiella pneumoniae isolate C3 assessed as fold reduction in colistin MIC at 60 uM incubated for 2 to 24 hrs under shaking condition in presence of 0.001% triton X-100 by broth microdilution assay; type: functional
[17] = test system: Escherichia coli; assay: Potentiation of colistin-induced antimicrobial activity against colistin-resistant Escherichia coli ATCC 25922 expressing mcr1 gene assessed as fold reduction in colistin MIC at 60 uM after 18 hrs by broth microdilution assay; type: functional; summary of the method: as §3
[18] = test system: Klebsiella pneumoniae; assay: Potentiation of colistin-induced antimicrobial activity against colistin-resistant Klebsiella pneumoniae isolate C3 assessed as fold reduction in colistin MIC at 30 uM incubated for 2 to 24 hrs under shaking condition in presence of 0.001% triton X-100 by broth microdilution assay; type: functional

SMILES: O=C(NCc1c[nH]c2ccccc12)c1cc(Br)c(Br)[nH]1
- fold change (FC) [1]: 8
- fold change (FC) [2]: 4
- fold change (FC) [3]: 512
- fold change (FC) [4]: 0
- fold change (FC) [5]: 64
- MIC [6]: > 200 µM
- fold change (FC) [7]: 1024
- fold change (FC) [8]: 1.9
- fold change (FC) [9]: 128
- fold change (FC) [10]: 128
- MIC [11]: > 200 µM
- Activity [12]: Dose-dependent effect
- fold change (FC) [13]: 4
- MIC [14]: > 200 µM
- fold change (FC) [15]: 16
- fold change (FC) [16]: 2048
- fold change (FC) [17]: 16
- fold change (FC) [18]: 512
